Active and inactive are the calls of the source. No cut-off for these calls is given here.

13 compounds from ChEMBL document CHEMBL1240313, “A clinical drug library screen identifies astemizole as an antimalarial agent” (Nat Chem Biol, 2006) can be followed below.

Series [1] deals with Heme. The experiment in a line: Inhibition of heme crystallization after 16 hrs. In outline:
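Heme crystal extension was seeded with 2.5 nmol heme crystal and run with 50 µM heme in 0.1 M ammonium acetate, pH 4.8, at 37°C for 16 h. Crystal extension was quantified by the differential solubility of free versus crystalline heme in 0.15 M sodium bicarbonate. IC50 came from a four-parameter logistic fit and is given as mean ± s.e.m. of triplicate experiments.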

For series [2], the system named is Heme. The experiment in a line: Displacement of [3H]astemizole from free heme crystal at 15 uM after 16 hrs by scintillation counting. In a few lines: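 [3H]-astemizole (27 Ci/mmol) was incubated in triplicate with a 5 nmol heme crystal seed and 50 µM heme in 0.1 M ammonium acetate, pH 4.8, for 16 h at 37°C. Crystal was pelleted, sonicated, and spun through 1.7 M sucrose at 200,000 × g. The pellet was decrystallized in 50 mM NaOH/2% SDS and counted by scintillation.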
On the technique in general: Loss of bound radioactivity is the signal in a displacement assay; it reports binding, not function.

The test system of series [3] is Heme. The experiment in a line: Inhibition of heme crystallization at 7.5 uM after 24 hrs at pH 5.2 - 5.6.
The test system of series [4] is Plasmodium falciparum. The experiment in a line: Antiplasmodial activity against Plasmodium falciparum infected in erythrocytes assessed as stabilization of free heme at 0.05 uCi after 16 hrs by scintillation counting. In kind it is functional, organism-based. The note with it: tested as the 3H-labelled form.
Series [5] concerns Plasmodium yoelii. The experiment in a line: Antimalarial activity against chloroquine-sensitive Plasmodium yoelii 17X infected in mice (Mus musculus) assessed as complete cure from parasite infection at 300 mg/m'2, perorally daily for 4 days administered 2 hrs post infection measured on day 4. In kind it is functional, organism-based. In outline: (§1)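 P. yoelii 17X lethal strain was used in male C57/BL6 mice (5-6 weeks, 25 ± 2 g), assessed by the 4-d suppression test. Drug or an equal volume of vehicle was given intraperitoneally or per os. Parasitemia is reported as mean ± s.e.m. Cure meant survival to day 30 with cleared parasitemia and no recrudescence over a further 30 days. Two-tailed t-test was used.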

For series [6], the system named is Plasmodium falciparum. The experiment in a line: Antimalarial activity against Plasmodium falciparum ItG assessed as inhibition of parasite growth after 48 to 96 hrs by [3H]hypoxanthine incorporation assay. Type of series: functional, organism-based. In a few lines: (§2)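 Synchronized ring-stage parasites in RPMI 1640 with 10% human serum, 0.2% parasitemia and 2-4% hematocrit, were exposed to drug for 48 or 96 h with [3H]-hypoxanthine. Growth was read as radioactive incorporation. IC50 came from a four-parameter logistic fit and is given as mean ± s.e.m. of triplicate experiments.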

The subject of series [7] is Plasmodium vinckei. The experiment in a line: Antimalarial activity against chloroquine-sensitive Plasmodium vinckei infected in mice (Mus musculus) assessed as reduction in parasitemia at 30 mg/m'2, intraperitoneally […]. Type of series: functional.
The subject of series [8] is Plasmodium yoelii. The experiment in a line: Antimalarial activity against chloroquine-sensitive Plasmodium yoelii 17X infected in mice (Mus musculus) assessed as reduction in parasitaemia at 15 mg/m'2, […] administered 2 hrs post infection […]. In kind it is functional.
For series [9], the system named is Plasmodium vinckei. The experiment in a line: Antimalarial activity against chloroquine-sensitive Plasmodium vinckei infected in mice (Mus musculus) assessed as complete cure from parasite infection at 300 mg/m'2, perorally qd for 4 days administered 2 hrs post infection measured on day 4. In kind it is functional. In outline: (§3)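 Male C57/BL6 mice (5-6 weeks, 25 ± 2 g) were infected with the P. vinckei Rhodain strain and assessed by the 4-d parasite suppression test. Astemizole tartrate or acetate, or an equal volume of vehicle, was given intraperitoneally or per os. Parasitemia is reported as mean ± s.e.m. Cure meant survival to 30 days post infection with parasitemia cleared and no recrudescence over the next 30 days. Two-tailed Student's t-test was used.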

Series [10] concerns Plasmodium vinckei. The experiment in a line: Antimalarial activity against chloroquine-sensitive Plasmodium vinckei infected in mice (Mus musculus) assessed as complete cure from parasite infection at 30 mg/m'2, intraperitoneally qd for 4 days administered 2 hrs post infection measured on day 5. Type of series: functional. In outline: as §3
Series [11] deals with Plasmodium yoelii. The experiment in a line: Antimalarial activity against chloroquine-sensitive Plasmodium yoelii 17X infected in mice (Mus musculus) assessed as complete cure from parasite infection at 15 mg/m'2, intraperitoneal daily for 4 days administered 2 hrs post infection measured on day 5. Type of series: functional, organism-based. In a few lines:
as §1

Series [12] relates to Plasmodium falciparum. The experiment in a line: Antimalarial activity against Plasmodium falciparum Dd2 assessed as inhibition of parasite growth after 48 to 96 hrs by [3H]hypoxanthine incorporation assay. In kind it is functional, organism-based. In outline:
as §2

Series [13] concerns Plasmodium falciparum. The experiment in a line: Antimalarial activity against Plasmodium falciparum 3D7 assessed as inhibition of parasite growth after 48 to 96 hrs by [3H]hypoxanthine incorporation assay. Type of series: functional, organism-based. In outline: as §2
Series [14] has as its system Plasma. The experiment in a line: Metabolic stability in human plasma assessed as desmethylastemizole half life. Type of series: ADME, cell-free.
Series [15] concerns Plasmodium vinckei. The experiment in a line: Antimalarial activity against chloroquine-sensitive Plasmodium vinckei infected in mice (Mus musculus) assessed as complete cure from parasite infection at 15 mg/m'2, intraperitoneally qd for 4 days administered 2 hrs post infection measured on day 5. Type of series: functional. In a few lines: as §3
The test system of series [16] is Plasmodium vinckei. The experiment in a line: Antimalarial activity against chloroquine-sensitive Plasmodium vinckei infected in mice (Mus musculus) assessed as reduction in parasitemia at 15 mg/m'2, intraperitoneally […]. In kind it is functional.
The nature of series [17]: Oral bioavailability in human. Type of series: ADME, organism-based. As to conditions: in vivo, read-out: Activity.
Series [18] can be described thus: Drug level in chloroquine-sensitive Plasmodium falciparum 3D7 culture at 1.5 uCi after 20 hrs. In kind it is ADME. As to conditions: plasmodium falciparum 3d7, 20 h.
Series [19] is described as follows: Drug level in Plasmodium falciparum 3D7 infected erythrocyte lysate at 1.5 uCi after 20 hrs. In kind it is ADME, cell-based.
Series [20] is described as follows: Drug level in hemozoin of Plasmodium falciparum 3D7 at 1.5 uCi after 20 hrs. In kind it is ADME. As to conditions: plasmodium falciparum 3d7, 20 h. In a few lines:
(§4)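 Duplicate 12 mL ring-stage cultures at 5% parasitemia were incubated with 1.5 µCi [3H]-astemizole for 20 h. Erythrocytes were harvested at the trophozoite stage and washed. Hemozoin was extracted by hypotonic lysis and purified by sucrose-cushion ultracentrifugation, then decrystallized in NaOH/SDS and counted by scintillation.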

Series [21] can be described thus: Drug level in hemozoin of Plasmodium falciparum Dd2 at 1.5 uCi after 20 hrs. In kind it is ADME. The note with it: plasmodium falciparum dd2, 20 h. In outline:
as §4

Series [22] can be described thus: Drug level in chloroquine-sensitive Plasmodium falciparum 3D7 lysate at 1.5 uCi after 20 hrs. In kind it is ADME. The note with it: plasmodium falciparum 3d7, 20 h.
Series [23] is described as follows: Drug level in chloroquine-resistant Plasmodium falciparum Dd2 lysate at 1.5 uCi after 20 hrs. Type of series: ADME. The note with it: plasmodium falciparum dd2, 20 h. In outline:
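Duplicate 12 mL ring-synchronized cultures (RPMI 1640, 10% human serum; 5% parasitemia) incubated 20 h with 1.5 µCi tritiated drug. Trophozoite-stage erythrocytes harvested and washed once. Hemozoin released by hypotonic lysis, then pelleted through 1.7 M sucrose/50 mM Tris-HCl pH 8.0 at 200,000 × g for 15 min. Pellet decrystallized in 50 mM NaOH, 2% SDS; radioactivity read by scintillation counting.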

The nature of series [24]: Drug level in chloroquine-sensitive Plasmodium falciparum Dd2 culture at 1.5 uCi after 20 hrs. Type of series: ADME. The note with it: plasmodium falciparum dd2, 20 h.
Series [25] is described as follows: Drug level in Plasmodium falciparum Dd2 infected erythrocyte lysate at 1.5 uCi after 20 hrs. In kind it is ADME, cell-based.

Regarding `C=C[C@H]1CN2CC[C@H]1C[C@@H]2[C@@H](O)c1ccnc2ccc(OC)cc12`, in series [1], the inhibition result is “Active”. In [2], the outcome was Active.

Consider `C=C[C@H]1CN2CC[C@H]1C[C@H]2[C@H](O)c1ccnc2ccc(OC)cc12`, for which the inhibition result in series [1] is “inactive”. Besides, the result in series [2] was inactive.

As for `CC1(C)S[C@@H]2[C@H](NC(=O)[C@H](N)c3ccccc3)C(=O)N2[C@H]1C(=O)O`, in series [1], the inhibition result is “inactive”. Moreover, the result in [2] was inactive.

Regarding `CCN(CC)CCCC(C)Nc1c2ccc(Cl)cc2nc2ccc(OC)cc12` (stereo unspecified), the inhibition entry in series [1] was “Active”. Further, the result in [2] was Active.

Take `CCN(CC)CCCC(C)Nc1ccnc2cc(Cl)ccc12` (stereo unspecified): the result in [2] (tested as the 3H-labelled form) was inactive. Further, the inhibition entry in series [3] (tested as the 3H-labelled form) is “Active”. Also, the result in series [4] was Active.

As to `COc1ccc(CCN(C)CCCC(C#N)(c2ccc(OC)c(OC)c2)C(C)C)cc1OC` (stereo unspecified), in [1], the inhibition result is “inactive”. Also, in series [2], the result was inactive.

For `C[C@@H]1CC[C@H]2[C@@H](C)C(=O)O[C@@H]3O[C@@]4(C)CC[C@@H]1[C@]32OO4`, the inhibition result in series [1] is “inactive”. Further, the outcome in series [2] was inactive.

As to `OC(c1cc(C(F)(F)F)nc2c(C(F)(F)F)cccc12)C1CCCCN1` (stereo unspecified), the inhibition result in series [1] is “inactive”. For the same compound, the result in [2] was inactive.

The term IC50 denotes the concentration that gives 50% inhibition. Turning to `COc1ccc(CCN2CCC(Nc3nc4ccccc4n3Cc3ccc(F)cc3)CC2)cc1` [ASTEMIZOLE], the IC50 in [1] stood at 12300 nM; in series [6], 734 nM; in [12], 457 nM; in [13], 227 nM. Moreover, the result in series [5], in [9] and in series [4] was Active. The “inhibition (INH)” value was 80% in series [7] and 44% in series [8]. For the same compound, the inhibition entry in series [3] is “Active”. Further, the outcome in series [10] and in series [11] was inactive.

As for `Oc1ccc(CCN2CCC(Nc3nc4ccccc4n3Cc3ccc(F)cc3)CC2)cc1` [DESMETHEYLASTEMIZOLE], the 50% inhibitory concentration (IC50) is 8130 nM in series [1], 56.8 nM in [6], 106 nM in [12] and 117 nM in series [13]. The t1/2 in series [14] came out at 170 h. The results for the “inhibition (INH)” value in [8] and in [16] were 40% and “<=81%”, respectively. In addition, the outcome in series [15] and in series [11] was inactive. Also, the bioavailability in series [17] was found to be 95%.

In the case of `Fc1ccc(Cn2c(NC3CCNCC3)nc3ccccc32)cc1` [TECASTEMIZOLE], the figures for the IC50 in series [6], in series [12] and in [13] were 2230 nM, 3590 nM and 4480 nM, respectively.

Regarding `[3H]C([3H])([3H])Oc1ccc(CCN2CCC(Nc3nc4ccccc4n3Cc3ccc(F)cc3)CC2)cc1` [[3H]-ASTEMIZOLE], the Drug uptake in series [18] came out at 20.9 cpm/uL; in series [19], 179 cpm/uL; in series [20] it was 19656 cpm/uL; in [21], 21389 cpm/uL; in series [22] it was 2105 cpm/uL; in [23] it was 2598 cpm/uL. Further, the Drug uptake in [24] is on record as 17.9 cpm/uL; in series [25], 144 cpm/uL.

Take `[3H]c1nc2c([3H])c(Cl)c([3H])c([3H])c2c(N([3H])C([3H])(C([3H])([3H])[3H])C([3H])([3H])C([3H])([3H])C([3H])([3H])N(C([3H])([3H])C([3H])([3H])[3H])C([3H])([3H])C([3H])([3H])[3H])c1[3H]` (stereo unspecified) [[3H]-CHLOROQUINE]: the midpoint of inhibition in [1], the IC50, lay at 5740 nM.
